Screening results: PubChem BioAssay, Sanford-Burnham Center for Chemical Genomics
SENP8 block-1 = SENP8 protease inhibition. purified SENP8, Z-RLRGG-aminoluciferin cleavage, luminescence. inhibition, % at 10 µM. hit rate 1.2% among 330,000. AID 2540; in the data active means inhibition above about 50%
SENP7 block = inhibitors of human SENP7 protease; recombinant SENP7, Z-RLRGG-aminoluciferin luminescence, 40 min; hit rate 1.5% among 330,000; Q9BQF6; inhibition, % at 5 µM;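 active means inhibition above about 50% at the single test dose, limit read from the data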
SENP8 block-2 = SENP8 (human) protease inhibition | inhibition, % at 20 µM | recombinant SENP8, Nedd8 substrate fluorescence | hit rate 0.64% among 360,000 | AID 602440; in the data active means inhibition mostly above about 40%, no sharp cut-off; inactive means mostly below about 27%
UBC13 inh = blocks human UBC13 polyubiquitin chain formation | hit rate 0.47% among 330,000 | TR-FRET | inhibition, % at 20 µM | AID 485273 | P61088; in the data active means inhibition above about 45%, passing the limit was not always enough
Apaf1 inhib = human Apaf-1 inhibition; reconstituted apoptosome caspase-3 activity, DEVD-Rh110 fluorescence; inhibition, % at 20 µM; hit rate 0.71% among 330,000; AID 489030; active means inhibition of at least 40% at 20 µM
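Material: reconstituted apoptosome with Apaf-1, cytochrome c, caspase-9, procaspase-3, dATP. Technique: Rh110 fluorescence intensity. Buffer or medium: pH 7.5 Hepes buffer with CHAPS, BSA, DTT. Times: 30 min plus 50 min, RT.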
SENP6 inh = blocks the human protease SENP6. Q9GZR1. Recombinant SENP6 catalytic domain, aminoluciferin luminescence. inhibition, % at 10 µM. hit rate 1.8% among 330,000. AID 2599;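 active means inhibition above about 50% at the single tested dose, limit read from the data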
Target sequence (Q9GZR1 628-1112 limits assumed): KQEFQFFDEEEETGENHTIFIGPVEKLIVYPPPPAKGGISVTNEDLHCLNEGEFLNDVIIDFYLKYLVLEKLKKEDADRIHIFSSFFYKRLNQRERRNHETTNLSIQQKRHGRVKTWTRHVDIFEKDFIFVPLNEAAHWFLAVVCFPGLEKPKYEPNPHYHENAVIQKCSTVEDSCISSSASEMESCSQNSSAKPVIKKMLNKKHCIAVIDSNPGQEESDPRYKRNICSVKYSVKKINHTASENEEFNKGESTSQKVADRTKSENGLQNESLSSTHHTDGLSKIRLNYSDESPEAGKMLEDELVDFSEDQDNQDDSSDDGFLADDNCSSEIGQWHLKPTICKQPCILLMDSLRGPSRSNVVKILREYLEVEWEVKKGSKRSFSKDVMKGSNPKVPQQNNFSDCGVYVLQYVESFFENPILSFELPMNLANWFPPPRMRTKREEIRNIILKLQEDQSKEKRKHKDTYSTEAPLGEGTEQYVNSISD
SENP8 confirm = confirmation of human SENP8 protease inhibitors; shares compounds with SENP7 block; Recombinant SENP8, Z-RLRGG-aminoluciferin luminescence, 60 min; inhibition, % at 12.5 µM; hit rate 40% among 6,200;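 active means mean inhibition across replicates above about 50%, limit read from the data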
SENP6 confirm = confirmation of human SENP6 protease inhibitors; AID 488915; recombinant SENP6, Z-RLRGG-aminoluciferin luminescence; inhibition, % at 12.5 µM; shares compounds with SENP7 block; hit rate 58% among 6,200
SENP7 confirm = confirmation of human SENP7 protease inhibitors; AID 488917; shares compounds with SENP7 block; hit rate 69% among 6,200; inhibition, % at 12.5 µM; recombinant SENP7, Z-RLRGG-aminoluciferin luminescence, 40 min
Casp3 SENP sel = inhibits human caspase-3 in SENP selectivity test. shares compounds with SENP7 block. purified caspase-3, Z-DEVD-aminoluciferin luminescence, 60 min. inhibition, % at 12.5 µM. hit rate 60% among 6,200. AID 488918;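 active means mean inhibition above about 50%, limit read from the data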
SENP luc ctr = counter-screen for SENP inhibitors: luminescence interference; shares compounds with SENP7 block; Pre-incubated SENP8/Z-RLRGG-aminoluciferin, luciferase luminescence interference; inhibition, % at 12.5 µM; hit rate 39% among 6,200;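 active means mean inhibition above about 50% when retested at one dose, limit read from the data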
A number is an active result. This is a sample that favours compounds with a hit; in the whole collection about 3% have one here.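 How the source made its calls, unless noted: active means mean inhibition above about 50% in the one-dose retest (limit read from the data); inactive means the rest.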

Screening Cc1nn2cc(-c3ccc(-c4ccccc4)cc3)nc2s1 returned SENP8 block-1 inactive, SENP7 block 58, SENP8 block-2 inactive, UBC13 inh inactive, Apaf1 inhib inactive, SENP6 inh inactive, SENP8 confirm inactive, SENP6 confirm inactive, SENP7 confirm inactive, Casp3 SENP sel inactive and SENP luc ctr inactive.
CCc1nc2c(OCCc3cccc(OC)c3)cccn2c1N(C=O)Cc1ccc(OC)cc1 was read as SENP8 block-2 inactive.
COc1ccc(NC(=O)C2(C)Cc3c(-c4cccc(C(N)=O)c4)ccnc3O2)cc1 (stereo not given) was read as SENP8 block-2 inactive.
`O=c1ccoc2ccccc12` gave SENP8 block-2 inactive.
Screening Cc1ccccc1-c1cc(-c2ccccc2O)on1 returned SENP8 block-1 81.4, SENP7 block 96.6, SENP8 block-2 inactive, UBC13 inh inactive, Apaf1 inhib inactive, SENP6 inh 91.0, SENP8 confirm 94.9, SENP6 confirm 96.1, SENP7 confirm 99.8, Casp3 SENP sel 83.7 and SENP luc ctr 92.9.
`COc1ccc(/C=N/Nc2nccnc2Cl)c(OC)c1` gave SENP8 block-1 91.1, SENP7 block 97.5, SENP8 block-2 inactive, UBC13 inh inactive, Apaf1 inhib inactive, SENP6 inh 93.0, SENP8 confirm 96.1, SENP6 confirm 97.0, SENP7 confirm 102.7, Casp3 SENP sel 98.5 and SENP luc ctr 94.7.
`CN(N=Nc1ccc([N+](=O)[O-])cc1)c1ccccc1` gave SENP8 block-1 inactive, SENP7 block 59.6, SENP8 block-2 inactive, UBC13 inh inactive, Apaf1 inhib inactive, SENP6 inh 59.8, SENP8 confirm inactive, SENP6 confirm inactive, SENP7 confirm inactive, Casp3 SENP sel inactive and SENP luc ctr inactive.
For O=C(c1cc(-c2ccc3c(c2)OCO3)on1)N1CCN(c2ccccc2)CC1 the results were SENP8 block-1 inactive, SENP7 block inactive, SENP8 block-2 inactive, UBC13 inh inactive, Apaf1 inhib inactive and SENP6 inh inactive.
`COc1ccc(NC(=O)CCCn2c(=S)[nH]c3ccccc3c2=O)cc1` gave SENP8 block-1 inactive, SENP7 block inactive, SENP8 block-2 inactive, UBC13 inh inactive, Apaf1 inhib inactive and SENP6 inh inactive.
COC(=O)c1ccc(/C=C/c2nc3ccccc3c(=O)[nH]2)cc1 was read as SENP8 block-1 85, SENP7 block 96, SENP8 block-2 inactive, UBC13 inh inactive, Apaf1 inhib inactive, SENP6 inh 89, SENP8 confirm inactive, SENP6 confirm inactive, SENP7 confirm 52, Casp3 SENP sel 63 and SENP luc ctr inactive.
COc1cccc(-c2cn3nc(C)c(C)nc3n2)c1 was read as SENP8 block-1 59.5, SENP7 block inactive, SENP8 block-2 inactive, UBC13 inh inactive, Apaf1 inhib inactive, SENP6 inh 82.9, SENP8 confirm 90.4, SENP6 confirm 93.1, SENP7 confirm 100.9, Casp3 SENP sel 97.1 and SENP luc ctr 61.0.
Screening COc1ccc(C2C=CC(=O)CC2)c(OC)c1 (stereo not given) returned SENP8 block-2 inactive.
`COc1cccc(-c2nnc(Nc3nc4c(F)cccc4s3)o2)c1` gave SENP8 block-1 84.0, SENP7 block inactive, SENP8 block-2 inactive, UBC13 inh inactive, Apaf1 inhib inactive, SENP6 inh 90.2, SENP8 confirm inactive, SENP6 confirm 84.2, SENP7 confirm inactive, Casp3 SENP sel 59.7 and SENP luc ctr 50.4.
